# Ecoli rRNA inh – inhibitors of bacterial rRNA selective over humanized ribosomes; AID 720706; 1.6% of 350,000 active; GFP signal change (wild-type ribosome), % (no concentration beside the values); E. coli WT GFP vs humanized-ribosome RFP mutants, fluorescence, 24 h; hits give low values; DMSO median 0, no signal -100;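 active means significant combined selectivity score with lowered wild-type GFP, culture density cut under 30%, mutant RFP and density less affected; inactive means any of these conditions unmet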
# E-selectin induc – induces E-selectin expression in human endothelial cells. P16581. HUVEC E-selectin immunofluorescence imaging; normalized: neutral wells 0, TNF-alpha wells 100. activation, % at 7.58 µM. 0.37% of 260,000 active;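 active means mean E-selectin-positive cell signal at least 10% of the positive control, reached in at least 60% of replicates, without over 20% cell loss; inconclusive means no rule given, readout overlaps actives, possibly toxicity-flagged; inactive means the rest, including those meeting only one limit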
#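 Read-out basis: % PE-positive cells; Test system: HUVEC primary endothelial cells; Technique: immunofluorescence imaging; Dosing: single-point compound dose.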
# RAD52 anneal inh – inhibitors of human RAD52 DNA annealing; P43351; recombinant RAD52 DNA annealing, FRET fluorescence; inhibition, % at 18.7 µM; 0.46% of 360,000 active; AID 651710;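 active means every replicate showing at least 50% inhibition; inconclusive means mean inhibition at least 50% but not in every replicate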
# AF4-AF9 inh – inhibitors of human MLL-AF4/AF9 interaction; P42568; AlphaScreen, biotin-AF4 peptide binding to FLAG-AF9; inhibition, % at 10 µM; 0.47% of 350,000 active; AID 651704;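 active means every replicate reaching a set inhibition limit, whatever the replicate mean, cut at about 25% in these data; inconclusive means mean inhibition reaches that limit but some replicates miss it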;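 further: 0% = plate neutral control median and 100% = total signal loss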
# GSIS activator – primary screen for activators of insulin secretion dependent on glucose, INS-1E cells, GLuc reporter luminescence; INS-1E GLuc reporter insulin secretion, 2-3 h; activation, % at 16.6 µM; 0.61% of 370,000 active; AID 743287;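 active means lowest replicate activation of at least 40%, so every replicate reaches that level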;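 further: 0% = median of neutral control wells and 100% = median of IBMX positive control wells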
# RAD54 inh – inhibitors of human RAD54 branch migration | 0.14% of 360,000 active | RAD54 Holliday junction branch migration, FAM/BHQ fluorescence | inhibition, % at 10.4 µM;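 active means mean normalized replicate activity at least 40 and at least half of replicates scoring 40 or more; inconclusive means only one of the two criteria met; inactive means mean below 40 and under half of replicates reaching 40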;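 further: 0% = median of neutral control wells and 100% = median of positive control wells; inhibitors cause a drop in the FAM fluorescence signal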
# Target sequence (Q92698 whole entry, looked up): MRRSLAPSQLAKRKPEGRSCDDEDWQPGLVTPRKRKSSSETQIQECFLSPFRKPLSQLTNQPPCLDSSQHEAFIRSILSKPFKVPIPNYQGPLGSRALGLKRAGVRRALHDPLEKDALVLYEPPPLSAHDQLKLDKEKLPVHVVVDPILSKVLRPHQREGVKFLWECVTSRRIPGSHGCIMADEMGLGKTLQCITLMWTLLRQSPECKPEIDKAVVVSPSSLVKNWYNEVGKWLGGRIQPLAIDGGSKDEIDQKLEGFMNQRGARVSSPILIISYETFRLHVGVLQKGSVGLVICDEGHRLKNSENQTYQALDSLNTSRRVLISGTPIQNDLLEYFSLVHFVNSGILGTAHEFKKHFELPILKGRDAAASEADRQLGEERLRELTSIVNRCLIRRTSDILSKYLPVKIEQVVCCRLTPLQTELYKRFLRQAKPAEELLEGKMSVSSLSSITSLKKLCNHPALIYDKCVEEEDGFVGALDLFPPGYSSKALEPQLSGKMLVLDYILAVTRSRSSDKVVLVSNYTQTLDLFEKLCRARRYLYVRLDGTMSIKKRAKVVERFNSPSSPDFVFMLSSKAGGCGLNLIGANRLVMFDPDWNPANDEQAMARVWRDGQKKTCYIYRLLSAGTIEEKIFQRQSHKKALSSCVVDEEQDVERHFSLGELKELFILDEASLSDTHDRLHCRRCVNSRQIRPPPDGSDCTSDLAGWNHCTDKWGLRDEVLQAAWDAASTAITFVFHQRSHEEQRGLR
# HepG2 cytotox – cytotoxic compounds in HepG2 cells. 30 tested, under 10 active. shares compounds with Ecoli rRNA inh. HepG2 viability, ATP luminescence, 72 h. activity change, negative = cytotoxicity, unspecified at 26 µM;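 active means compounds whose fitted half-maximal signal-loss concentration is at most twice their highest valid dose; inconclusive means flat curve with 30 to 70% signal loss, or poor fit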
# AID977621 – growth inhibition of wild-type GFP E. coli, dose response, H69 mutant RFP, cherry-pick; shares compounds with Ecoli rRNA inh; 1,900 tested, under 10 active; E. coli wild-type GFP strain growth, fluorescence, 24 h; AID 977621; activity change, negative = inhibition at 50 µM;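 active means Wild-type ribosome reporter drop at least double the humanized mutant ribosome reporter drop, growth loss under a set limit; inconclusive means no clear call, values can overlap the other calls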;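 further: wild-type GFP and H69 mutant RFP strains grown together 50/50 in each well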
# AID977628 – E. coli growth inhibition, wild-type GFP versus h24 humanized RFP strain, dose response, h24 mutant RFP vs wild-type GFP, cherry-pick; 1,900 tested, under 10 active; E. coli WT GFP strain growth, fluorescence, 24 h; activity change, negative = inhibition at 50 µM; AID 977628; shares compounds with Ecoli rRNA inh;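 active means compound lowering the normal-ribosome reporter at least twice as much as the humanized-ribosome reporter, growth loss under a set limit; inconclusive means no clear call, values can overlap the other calls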;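 further: wild-type GFP and h24 humanized RFP strains co-cultured 1 to 1 per well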
# Numbers without * were called inactive; ? = inconclusive; . = not tested or not shown. In the library only some 2.6% were active in any assay of this set; here they are far more common.
SMILES,Ecoli rRNA inh,E-selectin induc,RAD52 anneal inh,AF4-AF9 inh,GSIS activator,RAD54 inh,AID977621,AID977628,others
O=C(CCC(=O)N1CCN(c2ccc(F)cc2)CC1)c1ccc(F)cc1,-20*,.,-3,-10,-11,.,-1.8,-12,
COc1ccc2c3c(n(C)c2c1)[C@H](CO)N(S(C)(=O)=O)CC31CCN(Cc2cccnc2)CC1,-3,0,4,12,-6,.,.,.,
C=CCN(c1ccccc1)S(=O)(=O)c1ccc(Cl)c(C(=O)OCC(=O)NCCCN2CCCC2=O)c1,-23*,8,-12,0,5,-2,1.1,.,
C[C@@H]1CN([C@@H](C)CO)C(=O)c2cc(NC(=O)NC3CCCCC3)ccc2O[C@@H](C)CCCCO[C@@H]1CN(C)S(=O)(=O)c1cn(C)cn1,-1,0,12,0,13,0,.,.,
CC(=Nc1ccc(Br)cc1)c1sc2ccccc2c1O,7,.,-5,0,-13,-18,.,.,
CC(=O)Nc1ccc(NS(=O)(=O)c2ccc(Cl)s2)cc1,-20*,1,-3,0,-15,.,.,?,
CN1C(=O)c2cccc3c(S(=O)(=O)NCCc4ccccc4)ccc1c23,-23*,.,-15,-2,-13,-3,?,.,
COc1ccc(C(CC(=O)c2ccc(O)cc2)S(=O)(=O)c2ccc(C)cc2)cc1 (stereo unspecified),-24*,.,-5,-27,-9,0,-0.51,-11,
CCNC(=O)C[C@H]1CC[C@H]2[C@@H](COc3ccc(NC(=O)c4cc(C)on4)cc3C(=O)N2C)O1,0,0,6,-1,-3,4,.,.,
Cc1[nH]c(=S)sc1Cc1ccc(Cl)c(Cl)c1,-40*,.,5,1,-2,.,.,.,HepG2 cytotox=10
O=C(C1CC1)N1[C@H](CO)[C@H]2c3ccccc3NC[C@H]21,0,0,-2,-4,-1,-4,.,.,
O=C(Nc1ccc(Nc2ccccc2)cc1)c1ccc(F)cc1,-21*,0,-11,3,-9,-6,-3.5,-13,
C[C@@H]1CCCCO[C@H](CN(C)C(=O)NC2CCCCC2)[C@H](C)CN([C@@H](C)CO)C(=O)c2cc(NC(=O)Cc3ccccc3)ccc2O1,-4,1,-69,3,-28,2,.,.,
Cc1nc(SCC(=O)NC2CCCC2)[nH]c(=O)c1Cc1ccccc1,16,.,-10,9,2,.,.,.,
COc1cccc(NC(=O)c2ccc(-c3ccc([N+](=O)[O-])cc3)o2)c1,-28*,.,-46,1,6,.,-23,.,
CNC[C@H]1OCCCC[C@H](C)Oc2ccc(NC(=O)Nc3ccc4c(c3)OCO4)cc2C(=O)N([C@H](C)CO)C[C@H]1C,6,0,-59,10,-13,-12,.,.,
C(/C=C/c1ccccc1)=N/N1CCN(c2ccccc2)CC1,.,.,.,.,40,-4,.,.,
NC(=O)c1ccsc1NC(=O)COC(=O)CSc1ccc(Cl)cc1,-21*,.,-44,-1,-22,-12,.,?,
CS(=O)(=O)N1CCN(c2ccccc2NC(=O)Cc2ccccc2)CC1,.,.,.,.,.,6,.,.,
Cc1nn(CC(=O)c2ccc(Br)s2)c(C)c1[N+](=O)[O-],-21*,.,-110,.,1,13,5.2,-4.5,
CO[C@H]1CC[C@@H]2CCN(C)C(=O)[C@@H](C)[C@H](OC)CN(C)C(=O)c3cc(C#N)ccc3OC[C@H]1O2,1,0,-11,-9,11,3,.,.,
COc1cccc(Sc2ccccc2CN(C)C)c1,.,.,.,.,10,0,.,.,
Cn1nnnc1SCC(=O)NCc1cc([N+](=O)[O-])ccc1O,10,.,-11,0,0,.,.,.,
CCOc1ccc2nc(SCC(=O)Nc3nonc3C)[nH]c2c1,-20*,5,-25,0,11,.,-15,-10,
C[C@@H]1CN([C@H](C)CO)C(=O)c2cc(C#Cc3cccnc3)cnc2O[C@@H]1CN(C)C(=O)CC1CC1,2,0,7,-5,40,2,.,.,
SMILES,Ecoli rRNA inh,E-selectin induc,RAD52 anneal inh,AF4-AF9 inh,GSIS activator,RAD54 inh,AID977621,AID977628,others
O=C(COC(=O)c1cccc([N+](=O)[O-])c1)NCc1cccs1,6,3,-13,1,-3,.,.,.,
Cc1ccc(Cn2cnc3ccccc32)cc1,-25*,.,10,-18,3,-6,-13,-0.7,
Cc1cc(NCc2ccccn2)n2nc(C)c(-c3ccccc3)c2n1,-47*,3,-14,.,-11,.,-4.5,?,
COc1ccc(NC(=O)CCc2nnc3ccc(N4CCC(C)CC4)nn23)cc1,-3,0,-12,-5,1,1,.,.,
CN1CCN(C(=O)C[C@@H]2CC[C@@H]3[C@H](COc4ccc(NC(=O)C5CCCC5)cc4C(=O)N3C)O2)CC1,-1,0,-13,-4,3,.,.,.,
C[C@H]1CN([C@@H](C)CO)C(=O)Cc2cc(NC(=O)CCCCCC(=O)Nc3ccccc3N)ccc2O[C@H]1CN(C)Cc1ccc(Oc2ccccc2)cc1,-4,-6,10,3,23,1,.,.,
O=C1OC2(c3ccccc31)c1ccccc1-c1ccccc12,-8,0,1,1,-9,-1,.,.,
Cc1ccc(-n2c(-c3cccs3)nc3nc4ccccc4nc32)cc1,13,5,-8,4,20,.,.,.,
O=C(C1CC1)N1CC2(C1)[C@H](c1ccccc1)[C@H](CO)N2CCC(F)(F)F,-1,0,5,-3,8,.,.,.,
Cc1noc(C)c1NC(=O)Nc1ccc2c(c1)C(=O)N([C@H](C)CO)C[C@@H](C)[C@@H](CN(C)C(=O)Nc1ccc3c(c1)OCO3)OCCCC[C@@H](C)O2,-41*,0,11,2,14,0,.,?,HepG2 cytotox=18
COC(=O)CC#C[C@H](C)[C@@H](NS(=O)(=O)c1ccc([N+](=O)[O-])cc1)C(C)(C)C,-13*,0,-9,3,-31,.,?,?,
CCOC(=O)C(C)Sc1nc(N2CCOCC2)c2c(c1C#N)CC(C)(C)OC2 (stereo unspecified),-29*,0,-13,-1,.,0,-11,-10,
Cc1cc(-c2ccc(C)c(S(=O)(=O)NCC3CCN(Cc4ccccc4F)CC3)c2)on1,-16*,0,-30,3,4,-1,-9,-6.6,

# Assay outcomes deposited in PubChem by Broad Institute.
